ChEMBL document CHEMBL3596093, “Synthesis and antimicrobial evaluation of 5-aryl-1,2,4-triazole-3-thione derivatives containing a rhodanine moiety” (2015)
Converted amounts (≈) assume the structure as drawn.

Experiments:
Escherichia coli [1] = test: Antibacterial activity against Escherichia coli CCARM 1356 after 24 hrs by two-fold serial dilution method; format: functional; conditions: CCARM 1356, 24 h
Procedure, shortened: (§1)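 Strains grown to mid-log phase in Mueller-Hinton broth, then diluted 1000-fold in the same broth to about 10^5 CFU/mL. Compounds were made up as DMSO stocks and two-fold serially diluted from a final top concentration of 64 µg/mL. Incubation was 37 °C for 24 h. Growth was read as absorbance at 630 nm on a microplate reader. MIC assays were run in triplicate.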

Staphylococcus aureus [2] = test: Ratio of MBC to MIC for Staphylococcus aureus KCTC 503; format: functional
Procedure, shortened: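 The ratio divides MBC by MIC for the same strain. MIC comes from two-fold broth microdilution in Mueller-Hinton broth (about 10^5 CFU/mL, 37 °C, 24 h, absorbance at 630 nm). MBC comes from subculturing 5 µL from clear wells onto Mueller-Hinton agar for another 24 h at 37 °C, taken as the lowest concentration with no colonies.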

Staphylococcus aureus [3] = test: Antibacterial activity against Staphylococcus aureus RN4220 after 24 hrs by two-fold serial dilution method; format: functional; conditions: RN4220, 24 h
Procedure, shortened: (§2)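 Broth microdilution MIC. Bacteria grown to mid-log phase in Mueller-Hinton broth, diluted 1000-fold, about 10^5 CFU/mL. Compounds from DMSO stocks, two-fold serial dilution from a final 64 µg/mL. Incubation at 37 °C for 24 h. Growth read as absorbance at 630 nm on a microplate reader. Run in triplicate.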

Staphylococcus aureus [4] = test: Bactericidal activity against Staphylococcus aureus KCTC 503 after 24 hrs by agar plate method; format: functional; conditions: KCTC 503, 24 h
Procedure, shortened: (§3)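 5 µL from each well without visible growth plated on fresh Mueller-Hinton agar, then 37 °C for a further 24 h. MBC is the lowest concentration giving no visible colonies. Run in triplicate.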

Staphylococcus aureus [5] = test: Antibacterial activity against Staphylococcus aureus KCTC 503 after 24 hrs by two-fold serial dilution method; format: functional; conditions: KCTC 503, 24 h; procedure, shortened: as §1
Streptococcus mutans [6] = test: Bactericidal activity against Streptococcus mutans 3065 after 24 hrs by agar plate method; format: functional; conditions: Streptococcus mutans, 3065, 24 h
Procedure, shortened: (§4)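 Samples of 5 µL from MIC wells with no visible growth were plated onto fresh Mueller-Hinton agar and incubated a further 24 h at 37 °C. MBC is the lowest concentration giving no visible colony growth on the agar. Assays were run in triplicate.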

Streptococcus mutans [7] = test: Antibacterial activity against Streptococcus mutans 3065 after 24 hrs by two-fold serial dilution method; format: functional; conditions: Streptococcus mutans, 3065, 24 h; procedure, shortened: as §1
Staphylococcus aureus [8] = test: Antibacterial activity against quinolone-resistant Staphylococcus aureus CCARM 3519 after 24 hrs by two-fold serial dilution method; format: functional; conditions: CCARM 3519, 24 h; procedure, shortened: as §2
Staphylococcus aureus [9] = test: Bactericidal activity against Staphylococcus aureus RN4220 after 24 hrs by agar plate method; format: functional; conditions: RN4220, 24 h; procedure, shortened: as §4
Candida albicans = test: Antifungal activity against Candida albicans 7535 after 24 hrs by two-fold serial dilution method; format: functional; conditions: Candida albicans, 7535, 24 h
Staphylococcus aureus [10] = test: Antibacterial activity against methicillin-resistant Staphylococcus aureus CCARM 3167 after 24 hrs by two-fold serial dilution method; format: functional; conditions: CCARM 3167, 24 h; procedure, shortened: as §2
Pseudomonas aeruginosa [11] = test: Antibacterial activity against Pseudomonas aeruginosa 2004 after 24 hrs by two-fold serial dilution method; format: functional; conditions: Pseudomonas aeruginosa, 2004, 24 h; procedure, shortened: as §1
Staphylococcus aureus [12] = test: Antibacterial activity against Staphylococcus aureus KCTC 209 after 24 hrs by two-fold serial dilution method; format: functional; conditions: KCTC 209, 24 h; procedure, shortened: as §1
Staphylococcus aureus [13] = test: Bactericidal activity against quinolone-resistant Staphylococcus aureus CCARM 3505 after 24 hrs by agar plate method; format: functional; conditions: CCARM 3505, 24 h; procedure, shortened: as §3
Pseudomonas aeruginosa [14] = test: Antibacterial activity against Pseudomonas aeruginosa 2742 after 24 hrs by two-fold serial dilution method; format: functional; conditions: Pseudomonas aeruginosa, 2742, 24 h; procedure, shortened: as §1
Staphylococcus aureus [15] = test: Bactericidal activity against quinolone-resistant Staphylococcus aureus CCARM 3519 after 24 hrs by agar plate method; format: functional; conditions: CCARM 3519, 24 h; procedure, shortened: as §3
Staphylococcus aureus [16] = test: Antibacterial activity against methicillin-resistant Staphylococcus aureus CCARM 3506 after 24 hrs by two-fold serial dilution method; format: functional; conditions: CCARM 3506, 24 h; procedure, shortened: as §2
Staphylococcus aureus [17] = test: Bactericidal activity against methicillin-resistant Staphylococcus aureus CCARM 3506 after 24 hrs by agar plate method; format: functional; conditions: CCARM 3506, 24 h; procedure, shortened: as §3
Escherichia coli [18] = test: Antibacterial activity against Escherichia coli KCTC 1924 after 24 hrs by two-fold serial dilution method; format: functional; conditions: KCTC 1924, 24 h; procedure, shortened: as §1
Staphylococcus aureus [19] = test: Antibacterial activity against quinolone-resistant Staphylococcus aureus CCARM 3505 after 24 hrs by two-fold serial dilution method; format: functional; conditions: CCARM 3505, 24 h; procedure, shortened: as §2
Salmonella typhimurium = test: Antibacterial activity against Salmonella typhimurium 2421 after 24 hrs by two-fold serial dilution method; format: functional, Salmonella enterica subsp. enterica serovar Typhimurium; conditions: Salmonella enterica, 2421, 24 h; procedure, shortened: as §1
Staphylococcus aureus [20] = test: Bactericidal activity against methicillin-resistant Staphylococcus aureus CCARM 3167 after 24 hrs by agar plate method; format: functional; conditions: CCARM 3167, 24 h; procedure, shortened: as §3
Escherichia coli [21] = test: Bactericidal activity against Escherichia coli KCTC 1924 after 24 hrs by agar plate method; format: functional; conditions: KCTC 1924, 24 h; procedure, shortened: as §4

Row | Compound | MIC (Escherichia coli [1]) [µg/mL] | MIC (Staphylococcus aureus [3]) [µg/mL] | MIC (Staphylococcus aureus [5]) [µg/mL] | MIC (Streptococcus mutans [7]) [µg/mL] | MIC (Staphylococcus aureus [8]) [µg/mL] | MIC (Candida albicans) [µg/mL] | MIC (Staphylococcus aureus [10]) [µg/mL] | MIC (Pseudomonas aeruginosa [11]) [µg/mL] | MIC (Staphylococcus aureus [12]) [µg/mL] | MIC (Pseudomonas aeruginosa [14]) [µg/mL] | MBC (Staphylococcus aureus [15]) [µg/mL] | MIC (Staphylococcus aureus [16]) [µg/mL] | MIC (Escherichia coli [18]) [µg/mL] | MIC (Staphylococcus aureus [19]) [µg/mL] | MIC (Salmonella typhimurium) [µg/mL] | further results
1 | O=C(O)[C@H](Cc1ccccc1)N1C(=O)/C(=C/c2ccc(/C=N/n3c(-c4ccc(Br)cc4)n[nH]c3=S)cc2)SC1=S | > 128 | 8 (≈ 12.3 µM) | 8 (≈ 12.3 µM) | 16 (≈ 24.6 µM) | 8 (≈ 12.3 µM) | > 64 | 8 (≈ 12.3 µM) | > 128 | > 64 | > 128 | 64 (≈ 98.4 µM) | 16 (≈ 24.6 µM) | > 128 | 8 (≈ 12.3 µM) | > 128 | Ratio (Staphylococcus aureus [2]): <=4; MBC (Staphylococcus aureus [4]): 32 µg/mL (≈ 49.2 µM); MBC (Streptococcus mutans [6]): 64 µg/mL (≈ 98.4 µM); MBC (Staphylococcus aureus [9]): 64 µg/mL (≈ 98.4 µM); MBC (Staphylococcus aureus [13]): 32 µg/mL (≈ 49.2 µM); MBC (Staphylococcus aureus [17]): 128 µg/mL (≈ 197 µM); MBC (Staphylococcus aureus [20]): 32 µg/mL (≈ 49.2 µM)
2 | O=C(O)CN1C(=O)/C(=C/c2ccc(/C=N/n3c(-c4ccc(Cl)cc4)n[nH]c3=S)cc2)SC1=S | > 128 | > 64 | > 64 | > 64 | > 64 | > 64 | > 64 | > 128 | > 64 | > 128 |  | > 64 | > 128 | > 64 | > 128 | 
3 | O=C(O)CN1C(=O)/C(=C/c2ccc(/C=N/n3c(-c4ccccc4)n[nH]c3=S)cc2)SC1=S | > 128 | > 64 | > 64 | > 64 | > 64 | > 64 | > 64 | > 128 | > 64 | > 128 |  | > 64 | > 128 | > 64 | > 128 | 
4 | O=C1NC(=S)S/C1=C\c1ccc(/C=N/n2c(-c3ccc(Br)cc3)n[nH]c2=S)cc1 | > 128 | > 64 | > 64 | > 64 | > 64 | > 64 | > 64 | > 128 | > 64 | > 128 |  | > 64 | 64 (≈ 127 µM) | > 64 | > 128 | MBC (Escherichia coli [21]): > 256 µg/mL
5 | Cc1cccc(-c2n[nH]c(=S)n2/N=C/c2ccc(/C=C3\SC(=S)NC3=O)cc2)c1 | > 128 | 32 (≈ 73.1 µM) | 32 (≈ 73.1 µM) | > 64 | 32 (≈ 73.1 µM) | > 64 | 64 (≈ 146 µM) | > 128 | > 64 | > 128 | > 256 | 32 (≈ 73.1 µM) | 32 (≈ 73.1 µM) | 32 (≈ 73.1 µM) | > 128 | MBC (Staphylococcus aureus [4]): > 256 µg/mL; MBC (Staphylococcus aureus [9]): > 256 µg/mL; MBC (Staphylococcus aureus [13]): > 256 µg/mL; MBC (Staphylococcus aureus [17]): > 256 µg/mL; MBC (Escherichia coli [21]): 256 µg/mL (≈ 585 µM); MBC (Staphylococcus aureus [20]): > 256 µg/mL
6 | O=C(O)CN1C(=O)/C(=C/c2ccc(/C=N/n3c(-c4cccc(Cl)c4)n[nH]c3=S)cc2)SC1=S | > 128 | > 64 | > 64 | > 64 | > 64 | > 64 | > 64 | > 128 | > 64 | > 128 |  | > 64 | > 128 | > 64 | > 128 | 
7 | O=C(O)CN1C(=O)/C(=C/c2ccc(/C=N/n3c(-c4ccc(Br)cc4)n[nH]c3=S)cc2)SC1=S | > 128 | > 64 | > 64 | > 64 | > 64 | > 64 | > 64 | > 128 | > 64 | > 128 |  | > 64 | > 128 | > 64 | > 128 | 
8 | Cc1ccc(-c2n[nH]c(=S)n2/N=C/c2ccc(/C=C3\SC(=S)N(CC(=O)O)C3=O)cc2)cc1 | > 128 | > 64 | > 64 | > 64 | 16 (≈ 32.3 µM) | > 64 | > 64 | > 128 | > 64 | > 128 | > 128 | > 64 | > 128 | > 64 | > 128 | 
